We go through 22 molecules from ChEMBL document CHEMBL1148397, “Synthesis and biological evaluation of 2,3,5-substituted [1,2,4]thiadiazoles as allosteric modulators of adenosine receptors” (J Med Chem, 2004).

For experiment [1], the target named is T1, Adenosine receptor A1 (Homo sapiens) (UniProt P30542).
T1 sequence (whole entry): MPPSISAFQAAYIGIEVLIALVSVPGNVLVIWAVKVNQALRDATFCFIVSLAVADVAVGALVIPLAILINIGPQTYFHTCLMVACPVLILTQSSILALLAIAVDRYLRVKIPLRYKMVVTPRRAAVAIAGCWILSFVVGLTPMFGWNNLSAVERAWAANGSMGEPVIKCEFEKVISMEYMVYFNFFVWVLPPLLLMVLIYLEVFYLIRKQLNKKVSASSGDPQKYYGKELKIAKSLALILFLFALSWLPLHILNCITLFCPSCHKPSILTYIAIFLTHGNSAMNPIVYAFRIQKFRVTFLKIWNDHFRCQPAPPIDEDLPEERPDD
The experiment can be described thus: Percent remaining of radioligand [3H]DPCPX binding to human adenosine A1 receptor at 10 uM. The method in brief:
(§1)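 CHO human A1 receptor membranes (40 μg protein, 2 IU/mL adenosine deaminase) incubated 60 min at 25 °C in Tris-HCl with ~1.6 nM [3H]DPCPX and a fixed compound concentration. Nonspecific binding defined with 10 μM CPA. Filtration on GF/B, scintillation counting. Reported as % specific binding remaining (control 100%, nonspecific 0%). Means of 2–3 experiments in duplicate.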

The target in experiment [2] is T1, Adenosine receptor A1 (Homo sapiens). The experiment can be described thus: Percent remaining of radioligand [3H]CCPA binding to human adenosine A1 receptor at 10 uM. An outline of the steps: (§2)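 Radioligand displacement: CHO human A1 receptor membranes (40 μg protein, 2 IU/mL adenosine deaminase) with ~1.0 nM [3H]CCPA plus fixed or increasing compound, 60 min at 25 °C in Tris-HCl. Nonspecific binding defined with 10 μM DPCPX. Ice-cold dilution, GF/B filtration, scintillation counting. Results as % specific binding, control 100%. Means of 2–3 experiments in duplicate.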

For experiment [3] the target is unchanged. The experiment can be described thus: Percent remaining of radioligand [3H]DPCPX binding to human adenosine A1 receptor at 1 uM. The method in brief: as §1
The target in experiment [4] is T2, Adenosine receptor A1 (Homo sapiens, UniProt P30542).
T2 sequence (P30542 whole entry): T1 sequence (whole entry)
The experiment can be described thus: Effective concentration for displacement of [3H]CCPA from human A1 adenosine receptor after 60 min. An outline of the steps:
as §2

The target of experiment [5] is T1, Adenosine receptor A1 (Homo sapiens). The experiment can be described thus: Dissociation constant for [3H]CCPA binding to human adenosine A1 receptor plus or minus compound (7 uM); t1/2 = 6.48 min.
For experiment [6], the target named is T2, Adenosine receptor A1. The experiment can be described thus: Effective concentration for displacement of [3H]-CCPA from human adenosine A1 receptor after 60 min. An outline of the steps:
as §2
In general terms: In a radioligand displacement assay an active substance lowers the binding of a labelled ligand.

Experiment [7] deals with T1, Adenosine receptor A1 (Homo sapiens). Put plainly: Dissociation constant for [3H]DPCPX binding to human adenosine A1 receptor plus or minus compound (7 uM); t1/2 = 5.27 min.
The target is the same in experiment [8]. The experiment can be described thus: Association constant for [3H]DPCPX binding to human Adenosine A1 receptor plus or minus compound (7 uM); appt1/2 = 1.77 min. An outline of the steps: (§3)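 Membranes from CHO cells expressing recombinant human A1 receptor (40 μg protein) preincubated 30 min at 25 °C with compound. Association started by adding [3H]DPCPX (0.34–0.36 nM), stopped at time points by rapid dilution, then filtered on GF/B and washed with ice-cold buffer. Membranes carry 2 IU/mL adenosine deaminase.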

For experiment [9] the target is unchanged. The experiment can be described thus: Association constant for [3H]DPCPX binding to human adenosine A1 receptor plus or minus compound (10 uM); appt1/2 = 3.85 min. An outline of the steps: as §3
Experiment [10] has the same target. Put plainly: Dissociation constant for [3H]-CCPA binding to human adenosine A1 receptor plus or minus compound (10 uM); t1/2 = 5.37 min.
Experiment [11] has the same target. Put plainly: Dissociation constant for [3H]DPCPX binding to human adenosine A1 receptor plus or minus compound (10 uM); t1/2 = 6.61 min.

On to `CC/N=c1\nc(-c2ccccc2)n(-c2cccc(C)c2)s1`, for which the results for the Remaining in experiment [1], in experiment [2] and in [3] were 75%, 6% and 98%, respectively.

Regarding `C/N=c1\nc(-c2ccc(C)cc2)n(-c2ccc(C)cc2)s1`, the Remaining amounted to 97% in experiment [1], 20% in experiment [2] and 104% in experiment [3].

Take `CC/N=c1\nc(-c2ccccc2)n(-c2ccc(Cl)cc2)s1`: the Remaining was 109% in [1], 30% in experiment [2] and 104% in experiment [3].

The term EC50 denotes the concentration that produces a half-maximal response. A higher EC50 goes with a less potent agent. For the molecule `C/N=c1\nc(-c2ccccc2)n(-c2cccc(C)c2)s1`, the Remaining was 109% in experiment [1], 5% in experiment [2] and 99% in experiment [3]. For the same molecule, the half-maximal effective concentration (EC50) at Adenosine receptor A1 [4] turned out to be 0.64 µM.

On to `CC/N=c1\nc(-c2ccccc2)n(-c2ccccc2)s1`, for which the Remaining worked out at 114% in experiment [1], 6% in experiment [2] and 103% in experiment [3].

On to `C/N=c1\nc(-c2ccccc2)n(-c2ccc(Cl)c(Cl)c2)s1`, for which the Remaining worked out at 111% in [1], 33% in [2] and 94% in [3].

Turning to `C/N=c1\nc(-c2ccc(OC)cc2)n(-c2ccccc2)s1`, the Remaining in experiment [1] was determined as 114%; in experiment [2], 35%; in experiment [3] it was 100%.

Turning to `CC/N=c1\nc(-c2ccccc2)n(-c2ccc(OC)cc2)s1`, the results for the Remaining in [1], in [2] and in experiment [3] were 120%, 24% and 103%, respectively.

As for `C/N=c1\nc(-c2ccc(Cl)cc2)n(-c2ccc(Cl)cc2)s1`, the Remaining in experiment [1] is 119%; in experiment [2] it was 20%; in experiment [3], 93%.

With `C/N=c1\nc(-c2ccccc2)n(-c2ccc(C)cc2)s1`, the figures for the Remaining in experiment [1], in [2] and in experiment [3] were 123%, 31% and 99%, respectively.

Take `C/N=c1\nc(-c2ccccc2)n(-c2ccc(Cl)cc2)s1`: the results for the Remaining in [1], in [2] and in [3] were 126%, 33% and 94%, respectively.

For the molecule `CC/N=c1\nc(-c2ccccc2)n(-c2ccc(C)cc2)s1`, the Remaining in [1] amounted to 105%; in experiment [2] it was 28%; in [3], 101%.

On to `CC/N=c1\nc(-c2ccccc2)n(-c2cccc(Cl)c2)s1`, for which the Remaining in [1] was found to be 86%; in [2], 39%; in experiment [3] it was 101%.

For `Cc1sc(N)c(C(=O)c2cccc(C(F)(F)F)c2)c1C`, the Remaining is 68% in [1], 225% in experiment [2] and 87% in [3].

Turning to `CC/N=c1\nc(-c2ccc(Cl)cc2)n(-c2ccc(Cl)cc2)s1`, the Remaining in experiment [1] stood at 84%; in experiment [2], 24%; in experiment [3] it was 95%.

As usually defined, the kon is a measure of how fast the partners come together. Consider `C/N=c1\nc(-c2ccccc2)n(-c2ccc(OC)cc2)s1`, for which the k off in experiment [5] was 0.00184 s⁻¹; in [7], 0.00217 s⁻¹. Besides, at Adenosine receptor A1 [6], it took 2.4 µM to reach a half-maximal effect (EC50). Further, the Remaining in experiment [1] amounted to 132%; in experiment [2] it was 24%; in experiment [3] it was 103%. Further, in [8], the kon is 1.98e+07 M⁻¹ s⁻¹.

For the molecule `C/N=c1\nc(-c2cccc(Cl)c2)n(-c2cccc(Cl)c2)s1`, the Remaining was determined as 93% in experiment [1], 36% in experiment [2] and 96% in experiment [3].

On to `CC/N=c1\nc(-c2ccccc2)n(-c2ccc(Cl)c(Cl)c2)s1`, for which the Remaining is 90% in [1], 35% in experiment [2] and 100% in experiment [3].

On to `CC/N=c1\nc(-c2ccc(C)cc2)n(-c2ccc(C)cc2)s1`, for which, on Adenosine receptor A1 [6], the EC50 is 1.6 µM. The Remaining in [1] is 61%; in experiment [2], 32%; in [3] it was 100%.

Turning to `C/N=c1\nc(-c2ccccc2)n(-c2ccccc2)s1`, in [9], the on-rate constant (kon) worked out at 3.5e+06 M⁻¹ s⁻¹. This molecule also had an EC50 on Adenosine receptor A1 [6] of 2.8 µM. The Remaining was 149% in experiment [1], 10% in experiment [2] and 104% in [3]. Besides, the k off in experiment [10] came out at 0.00217 s⁻¹; in experiment [11] it was 0.00184 s⁻¹.

In the case of `C/N=c1\nc(-c2ccccc2)n(-c2cccc(Cl)c2)s1`, the Remaining in experiment [1] was 108%; in [2], 35%; in experiment [3] it was 96%.

`C/N=c1\nc(-c2ccc(Cl)cc2)n(-c2ccccc2)s1`: the results for the Remaining in experiment [1], in experiment [2] and in experiment [3] were 119%, 15% and 106%, respectively.
